In ChEMBL document CHEMBL1131215, “Anhydrolide macrolides. 1. Synthesis and antibacterial activity of 2,3-anhydro-6-O-methyl 11,12-carbamate erythromycin A analogues” (1998):
Converted amounts (≈) assume the structure as drawn.

Experiments:
Format in all cases: functional
Mus musculus [1] = test: Effective dose when administered orally in mice infected with Streptococcus pneumoniae ATCC 6303; settings: po
Procedure, shortened: (§1)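 Mice infected intraperitoneally with 1000 × LD₅₀ (S. aureus) or […] × LD₅₀ (S. pneumoniae). Compound given orally (po) or subcutaneously (sc) at 1 and 5 h post-infection. ED₅₀ expressed in mg/kg/day with 95% confidence interval.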

Streptococcus pneumoniae [2] = test: In vitro antibacterial activity against 5979 strain of Streptococcus pneumoniae
Procedure, shortened: (§2)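 MIC determined by standard agar dilution; values in μg/mL.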

Streptococcus pneumoniae [3] = test: In vivo antibacterial activity in mice infected with Streptococcus pneumoniae ATCC 6303
Streptococcus pneumoniae [4] = test: In vitro antibacterial activity against 5649 strain of Streptococcus pneumoniae; settings: Streptococcus pneumoniae; procedure, shortened: as §2
[5] = In vitro antibacterial activity against A-5278 strain of Staphylococcus aureus; settings: Staphylococcus aureus; procedure, shortened: as §2
Staphylococcus aureus [6] = test: In vitro antibacterial activity against A5177 strain of Staphylococcus aureus; settings: Staphylococcus aureus; procedure, shortened: as §2
Mus musculus [7] = test: Effective dose when administered subcutaneously in mice infected with Staphylococcus aureus NCTC-10649M.; settings: sc; procedure, shortened: as §1
Haemophilus influenzae = test: In vitro antibacterial activity against DILL strain of Haemophilus influenzae.; procedure, shortened: as §2
Streptococcus pyogenes [8] = test: In vitro antibacterial activity against 930 strain of Streptococcus pyogenes; settings: Streptococcus pyogenes; procedure, shortened: as §2
Streptococcus pyogenes [9] = test: In vitro antibacterial activity against PIU 2548 strain of Streptococcus pyogenes; procedure, shortened: as §2
Mus musculus [10] = test: Effective dose when administered orally in mice infected with Staphylococcus aureus NCTC-10649M.; settings: po; procedure, shortened: as §1
Mus musculus [11] = test: Effective dose when administered subcutaneously in mice infected with Streptococcus pneumoniae ATCC 6303; settings: sc; procedure, shortened: as §1
Streptococcus pneumoniae [12] = test: In vitro antibacterial activity against ATCC 6303 strain of Streptococcus pneumoniae; settings: Streptococcus pneumoniae, ATCC 6303; procedure, shortened: as §2
Staphylococcus aureus [13] = test: In vitro antibacterial activity against 6538P strain of Staphylococcus aureus; procedure, shortened: as §2
Staphylococcus aureus [14] = test: In vivo antibacterial activity in mice infected with Staphylococcus aureus NCTC-10649M.
Streptococcus pneumoniae [15] = test: In vitro antibacterial activity against Streptococcus pneumoniae 5979; procedure, shortened: as §2

Row | SMILES | MIC (Streptococcus pneumoniae [2]) [µg/mL] | MIC (Streptococcus pneumoniae [3]) [µg/mL] | MIC (Streptococcus pneumoniae [4]) [µg/mL] | MIC [5] [µg/mL] | MIC (Staphylococcus aureus [6]) [µg/mL] | MIC (Haemophilus influenzae) [µg/mL] | MIC (Streptococcus pyogenes [8]) [µg/mL] | MIC (Streptococcus pyogenes [9]; Streptococcus pyogenes) [µg/mL] | MIC (Streptococcus pneumoniae [12]) [µg/mL] | MIC (Staphylococcus aureus [13]; Staphylococcus aureus) [µg/mL] | MIC (Staphylococcus aureus [14]) [µg/mL] | MIC (Streptococcus pneumoniae [15]) [µg/mL] | MIC (Streptococcus pyogenes [9]) [µg/mL] | MIC (Staphylococcus aureus [13]) [µg/mL] | ED50 (Mus musculus [1]) [mg/kg/day] | ED50 (Mus musculus [7]) [mg/kg/day] | ED50 (Mus musculus [10]) [mg/kg/day] | ED50 (Mus musculus [11]) [mg/kg/day]
1 | CC[C@H]1OC(=O)/C(C)=C/[C@H](C)[C@@H](O[C@@H]2O[C@H](C)C[C@H](N(C)C)[C@H]2O)[C@@](C)(OC)C[C@@H](C)C(=O)[C@H](C)[C@H]2N(CCc3ccc(Cl)c(Cl)c3)C(=O)O[C@]12C | 8 (≈ 10.4 µM) | 0.12 (≈ 0.156 µM) | 2 (≈ 2.6 µM) | 12.5 (≈ 16.2 µM) | 0.39 (≈ 0.507 µM) | 32 (≈ 41.6 µM) | 6.2 (≈ 8.05 µM) | 0.2 (≈ 0.26 µM) | 0.12 (≈ 0.156 µM) | 0.39 (≈ 0.507 µM) | 0.39 (≈ 0.507 µM) |  |  |  | > 40 | > 40 | > 100 | > 16
2 | CC[C@H]1OC(=O)/C(C)=C/[C@H](C)[C@@H](O[C@@H]2O[C@H](C)C[C@H](N(C)C)[C@H]2O)[C@@](C)(OC)C[C@@H](C)C(=O)[C@H](C)[C@H]2N(CCc3ccc([N+](=O)[O-])cc3)C(=O)O[C@]12C | 64 (≈ 85.8 µM) | 0.06 (≈ 0.0804 µM) | 1 (≈ 1.34 µM) | 50 (≈ 67 µM) | 0.1 (≈ 0.134 µM) | 16 (≈ 21.5 µM) | 25 (≈ 33.5 µM) | 0.1 (≈ 0.134 µM) | 0.06 (≈ 0.0804 µM) | 0.1 (≈ 0.134 µM) | 0.1 (≈ 0.134 µM) |  |  |  | > 20 | > 40 | 50.1 | > 8
3 | CC[C@H]1OC(=O)/C(C)=C/[C@H](C)[C@@H](O[C@@H]2O[C@H](C)C[C@H](N(C)C)[C@H]2O)[C@@](C)(OC)C[C@@H](C)C(=O)[C@H](C)[C@H]2N(CCc3cccc(OC)c3)C(=O)O[C@]12C | 64 (≈ 87.6 µM) | 0.25 (≈ 0.342 µM) | 2 (≈ 2.74 µM) |  | 0.39 (≈ 0.534 µM) | 16 (≈ 21.9 µM) | 25 (≈ 34.2 µM) | 0.39 (≈ 0.534 µM) | 0.25 (≈ 0.342 µM) | 0.39 (≈ 0.534 µM) | 0.39 (≈ 0.534 µM) |  |  |  | > 100 |  | > 100 | 
4 | CC[C@H]1OC(=O)/C(C)=C/[C@H](C)[C@@H](O[C@@H]2O[C@H](C)C[C@H](N(C)C)[C@H]2O)[C@@](C)(OC)C[C@@H](C)C(=O)[C@H](C)[C@H]2N(CCc3ccc(F)cc3)C(=O)O[C@]12C | 32 (≈ 44.5 µM) | 0.125 (≈ 0.174 µM) | 1 (≈ 1.39 µM) | 50 (≈ 69.6 µM) | 0.39 (≈ 0.542 µM) | 16 (≈ 22.3 µM) | 25 (≈ 34.8 µM) | 0.39 (≈ 0.542 µM) | 0.125 (≈ 0.174 µM) | 0.39 (≈ 0.542 µM) | 0.39 (≈ 0.542 µM) |  |  |  | > 40 |  | > 100 | 
5 | CC[C@H]1OC(=O)/C(C)=C/[C@H](C)[C@@H](O[C@@H]2O[C@H](C)C[C@H](N(C)C)[C@H]2O)[C@@](C)(OC)C[C@@H](C)C(=O)[C@H](C)[C@H]2N(CCc3ccc(Br)cc3)C(=O)O[C@]12C | 16 (≈ 20.5 µM) | 0.125 (≈ 0.16 µM) | 1 (≈ 1.28 µM) | 25 (≈ 32.1 µM) | 0.39 (≈ 0.5 µM) | 16 (≈ 20.5 µM) | 6.2 (≈ 7.95 µM) | 0.39 (≈ 0.5 µM) | 0.125 (≈ 0.16 µM) | 0.39 (≈ 0.5 µM) | 0.39 (≈ 0.5 µM) |  |  |  | > 100 |  | > 100 | 
6 | CC[C@H]1OC(=O)[C@H](C)[C@@H](O[C@H]2C[C@@](C)(OC)[C@@H](O)[C@H](C)O2)[C@H](C)[C@@H](O[C@@H]2O[C@H](C)C[C@H](N(C)C)[C@H]2O)[C@](C)(OC)C[C@@H](C)C(=O)[C@H](C)[C@@H](O)[C@]1(C)O [CLARITHROMYCIN] |  | 0.004 (≈ 0.00535 µM) |  |  |  |  |  |  |  |  | 0.03 (≈ 0.0401 µM) |  |  |  |  |  |  | 
7 | CC[C@H]1OC(=O)/C(C)=C/[C@H](C)[C@@H](O[C@@H]2O[C@H](C)C[C@H](N(C)C)[C@H]2O)[C@@](C)(OC)C[C@@H](C)C2=NCCN3C(=O)O[C@@]1(C)[C@H]3[C@H]2C |  | 0.25 (≈ 0.402 µM) | 1 (≈ 1.61 µM) |  | 0.78 (≈ 1.25 µM) | 16 (≈ 25.7 µM) |  | 0.2 (≈ 0.322 µM) | 0.25 (≈ 0.402 µM) | 0.78 (≈ 1.25 µM) | 0.05 (≈ 0.0804 µM) |  |  |  | 8 | > 40 | 66.1 | 7.5

Further lines, with some results ahead:

Row | MIC (Streptococcus pneumoniae [2]) [µg/mL] | MIC (Streptococcus pneumoniae [3]) [µg/mL] | MIC (Streptococcus pneumoniae [4]) [µg/mL] | MIC [5] [µg/mL] | MIC (Staphylococcus aureus [6]) [µg/mL] | MIC (Haemophilus influenzae) [µg/mL] | MIC (Streptococcus pyogenes [8]) [µg/mL] | MIC (Streptococcus pyogenes [9]; Streptococcus pyogenes) [µg/mL] | MIC (Streptococcus pneumoniae [12]) [µg/mL] | MIC (Staphylococcus aureus [13]; Staphylococcus aureus) [µg/mL] | MIC (Staphylococcus aureus [14]) [µg/mL] | MIC (Streptococcus pneumoniae [15]) [µg/mL] | MIC (Streptococcus pyogenes [9]) [µg/mL] | MIC (Staphylococcus aureus [13]) [µg/mL] | SMILES | ED50 (Mus musculus [1]) [mg/kg/day] | ED50 (Mus musculus [7]) [mg/kg/day] | ED50 (Mus musculus [10]) [mg/kg/day] | ED50 (Mus musculus [11]) [mg/kg/day]
8 |  |  | 1 (≈ 1.43 µM) | 50 (≈ 71.3 µM) | 0.1 (≈ 0.143 µM) | 32 (≈ 45.7 µM) | 25 (≈ 35.7 µM) | 0.01 (≈ 0.0143 µM) | 0.03 (≈ 0.0428 µM) | 0.39 (≈ 0.556 µM) |  | 64 (≈ 91.3 µM) |  |  | CC[C@H]1OC(=O)/C(C)=C/[C@H](C)[C@@H](O[C@@H]2O[C@H](C)C[C@H](N(C)C)[C@H]2O)[C@@](C)(OC)C[C@@H](C)C(=O)[C@H](C)[C@H]2N(CCc3ccccc3)C(=O)O[C@]12C |  |  |  | 
9 | 16 (≈ 20.8 µM) |  | 1 (≈ 1.3 µM) | 25 (≈ 32.5 µM) | 0.78 (≈ 1.01 µM) | 32 (≈ 41.6 µM) | 6.2 (≈ 8.06 µM) | 0.78 (≈ 1.01 µM) | 0.125 (≈ 0.163 µM) | 0.39 (≈ 0.507 µM) |  |  |  |  | CC[C@H]1OC(=O)/C(C)=C/[C@H](C)[C@@H](O[C@@H]2O[C@H](C)C[C@H](N(C)C)[C@H]2O)[C@@](C)(OC)C[C@@H](C)C(=O)[C@H](C)[C@H]2N(CCc3cccc(C(F)(F)F)c3)C(=O)O[C@]12C |  |  |  | 
10 | 16 (≈ 22.4 µM) |  | 0.25 (≈ 0.35 µM) | 25 (≈ 35 µM) | 0.39 (≈ 0.545 µM) | 16 (≈ 22.4 µM) | 12.5 (≈ 17.5 µM) | 0.39 (≈ 0.545 µM) | 0.015 (≈ 0.021 µM) | 0.39 (≈ 0.545 µM) |  |  |  |  | CC[C@H]1OC(=O)/C(C)=C/[C@H](C)[C@@H](O[C@@H]2O[C@H](C)C[C@H](N(C)C)[C@H]2O)[C@@](C)(OC)C[C@@H](C)C(=O)[C@H](C)[C@H]2N(CCc3ccc(C)cc3)C(=O)O[C@]12C |  |  |  | 
11 | 32 (≈ 45.3 µM) |  | 0.5 (≈ 0.707 µM) | 50 (≈ 70.7 µM) | 0.39 (≈ 0.552 µM) | 16 (≈ 22.6 µM) | 25 (≈ 35.4 µM) | 0.2 (≈ 0.283 µM) | 0.125 (≈ 0.177 µM) | 0.39 (≈ 0.552 µM) |  |  |  |  | CC[C@H]1OC(=O)/C(C)=C/[C@H](C)[C@@H](O[C@@H]2O[C@H](C)C[C@H](N(C)C)[C@H]2O)[C@@](C)(OC)C[C@@H](C)C(=O)[C@H](C)[C@H]2N(CCc3cccs3)C(=O)O[C@]12C |  |  |  | 
12 |  | 0.25 (≈ 0.419 µM) | 0.5 (≈ 0.838 µM) |  | 0.78 (≈ 1.31 µM) |  |  |  | 0.25 (≈ 0.419 µM) |  | 1.56 (≈ 2.61 µM) |  | 0.2 (≈ 0.335 µM) | 1.56 (≈ 2.61 µM) | CC[C@H]1OC(=O)/C(C)=C/[C@H](C)[C@@H](O[C@@H]2O[C@H](C)C[C@H](N(C)C)[C@H]2O)[C@@](C)(OC)C[C@@H](C)C(=O)[C@H](C)[C@H]2NC(=O)O[C@@]21C (stereo in doubt; 6) | > 40 |  | 35.8 | 
